Source: ChEMBL document CHEMBL5653632, “PRMT5 inhibition disrupts splicing and stemness in glioblastoma” (Nat Commun, 2021)
Calls of active or inactive are those of the source.

How the values were obtained:
[1] = biological target: Protein arginine N-methyltransferase 5 (Homo sapiens) (UniProt O14744); assay: Inhibition of PRMT5 in human G583 cells assessed as reduction in SDMA level at 1 uM after 5 days by Western blot analysis; assay type: cell-based; conditions: time 5.0 day
Outline: (§1)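 Symmetric dimethylarginine on SmB/B' was measured by western blot with IRDye secondary antibodies and infrared imaging.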

[2] = test system: G411; assay: Antiproliferative activity against human G411 cells at 1 uM incubated for 9 to 12 days by IncuCyte zoom live-cell imaging analysis; assay type: functional, cell-based; conditions: time 9-12 day
Outline: (§2)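 Adherent GSCs were cultured in serum-free medium with EGF and bFGF on poly-L-ornithine/laminin and plated in triplicate in 96-well plates. They were treated at 1 µM, with 1 µM SGC2096 or 0.05% DMSO as controls, for 9–12 days or until DMSO wells were confluent. Medium with drug was refreshed every 5 days. IncuCyte confluence was imaged every 8 h and normalized to each well's initial confluence.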

[3] = test system: G583; assay: Antiproliferative activity against human G583 cells at 1 uM incubated for 9 to 12 days by IncuCyte zoom live-cell imaging analysis; assay type: functional, cell-based; conditions: time 9-12 day; outline: as §2
[4] = test system: G561; assay: Antiproliferative activity against human G561 cells at 1 uM incubated for 9 to 12 days by IncuCyte zoom live-cell imaging analysis; assay type: functional, cell-based; conditions: time 9-12 day; outline: as §2
[5] = biological target: Protein arginine N-methyltransferase 5 (Homo sapiens) (UniProt O14744); assay: Inhibition of PRMT5 in human G561 cells assessed as reduction in SDMA level at 1 uM after 5 days by Western blot analysis; assay type: cell-based; conditions: time 5.0 day; outline: as §1
[6] = biological target: Protein arginine N-methyltransferase 5 (Homo sapiens) (UniProt O14744); assay: Inhibition of PRMT5 in human G411 cells assessed as reduction in SDMA level at 1 uM after 5 days by Western blot analysis; assay type: cell-based; conditions: time 5.0 day; outline: as §1

Sequence of Protein arginine N-methyltransferase 5 (Homo sapiens) (O14744 whole entry): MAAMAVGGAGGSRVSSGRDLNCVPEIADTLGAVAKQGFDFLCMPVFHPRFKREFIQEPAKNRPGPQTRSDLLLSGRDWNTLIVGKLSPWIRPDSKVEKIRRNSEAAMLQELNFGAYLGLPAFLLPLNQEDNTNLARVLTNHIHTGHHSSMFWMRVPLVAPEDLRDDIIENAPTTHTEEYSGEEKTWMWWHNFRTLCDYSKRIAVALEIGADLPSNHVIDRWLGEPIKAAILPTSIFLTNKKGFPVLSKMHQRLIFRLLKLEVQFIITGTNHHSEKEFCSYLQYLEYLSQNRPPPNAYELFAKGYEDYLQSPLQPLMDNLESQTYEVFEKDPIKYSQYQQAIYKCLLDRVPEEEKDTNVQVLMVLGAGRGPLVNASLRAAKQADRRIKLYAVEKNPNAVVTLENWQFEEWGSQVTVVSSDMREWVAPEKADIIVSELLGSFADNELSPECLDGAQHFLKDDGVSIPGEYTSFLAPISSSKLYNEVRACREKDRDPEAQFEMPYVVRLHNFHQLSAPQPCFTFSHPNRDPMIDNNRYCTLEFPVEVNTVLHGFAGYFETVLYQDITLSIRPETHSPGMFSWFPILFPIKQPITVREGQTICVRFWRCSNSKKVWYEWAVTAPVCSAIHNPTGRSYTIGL

O=C(NC[C@H](O)CN1CCCCC1)c1ccnc(NC2CCC2)c1
inactive: inhibition [1] | Activity [2] | Activity [3] | Activity [4] | inhibition [5] | inhibition [6]
